Series [1] in a line: folding enthalpy; higher = less favourable; fluorescence melt of hairpins on a sequencing array, two-state fit. To be noted: sodium 0.088 M. In short, it runs like this: (§1)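 Hairpins were imaged by Cy3 fluorescence on a sequenced MiSeq flow cell with annealed Cy3 and quencher oligos, in 50 mM Na-HEPES pH 8.0, 25 mM NaCl, in 2.5 °C steps up to 60 °C. Bootstrapped two-state fits of normalised signals gave melting temperature and folding enthalpy. Four replicates were combined by inverse variance, and fitted temperatures were raised by 9.35 °C to match UV melts.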

A short description of series [2]: melting temperature; fluorescence melt of hairpins on a sequencing array, two-state fit, raised by 9.35 °C to match UV melts. The following applies: sodium 0.088 M. The procedure, abridged: as §1

Turning to GATCCATCCTGGATC ((((((...)))))), the folding enthalpy in series [1] was -43 kcal/mol. Moreover, in series [2], the Tm turned out to be 52.7 °C.
The corresponding values for GTTAGGCGAAAGCCAAC (((.(((....)))))) are -12.7 kcal/mol and 50.7 °C.
For CGCGACCGGAAACGGGCG (((..(((....)))))), the folding enthalpy in series [1] was -11.7 kcal/mol. The Tm in series [2] turned out to be 60 °C.
With GCGCTGCGAAAGCCGGGC ((.(.((....)).).)), in series [1], the folding enthalpy was -20.5 kcal/mol. Besides, in series [2], the Tm was 50.9 °C.
Consider GGATATCGAAAGATGTCC (((.(((....))).))), for which the folding enthalpy in series [1] was -38.9 kcal/mol. Also, the Tm in series [2] turned out to be 52 °C.
Consider GTTTGTGGAAACATAAAC ((((.((....)).)))), for which the folding enthalpy in series [1] was -22.8 kcal/mol. Moreover, the Tm in series [2] was found to be 39.6 °C.
In the case of GAAAACGAAAGTTTGTTC ((((((....)))..))), the folding enthalpy in series [1] was -13.5 kcal/mol. In series [2], the Tm was 28.4 °C.
Regarding GATCTAAGTATAGATC ((((((....)))))), the folding enthalpy in series [1] was -27.7 kcal/mol. For the same sequence, in series [2], the Tm was 37.9 °C.
As for GAGCCAGGAAACCGGCTC (((((.(....).))))), the folding enthalpy in series [1] is -37.5 kcal/mol. In series [2], the Tm came to 56.6 °C.
GGTGTTGGAAACAACATC (.(((((....))))).): the folding enthalpy in series [1] is -24.3 kcal/mol. In addition, the Tm in series [2] worked out at 48.2 °C.
On to GTGATCGAAAGATCGCAC ((((((....)))..))), for which, in series [1], the folding enthalpy was -18.1 kcal/mol. Also, the Tm in series [2] is 51.8 °C.
As to GTCCAGGGAAACCCGGAC ((((.((....)).)))), in series [1], the folding enthalpy was -36.1 kcal/mol. In addition, the Tm in series [2] was found to be 51 °C.
Regarding GCACCGCGAAAGCGCAGC ((..(((....)))..)), the folding enthalpy in series [1] was -9.35 kcal/mol. Moreover, the Tm in series [2] amounted to 38.4 °C.
Take GCAGTGCGAAAGCAGGGC ((..(((....)))..)): the folding enthalpy in series [1] is -21.6 kcal/mol. The Tm in series [2] came out at 58.4 °C.
GTTACCGAAAGGTAAAC ((((((....))).))): the folding enthalpy in series [1] is -15.7 kcal/mol. In addition, in series [2], the Tm was 48 °C.
The corresponding values for GATCCGCGAAAGCGATC (((.(((....)))))) are -14 kcal/mol and 44.6 °C.
For the sequence GGCATCGAAAGATAAGCC ((((((....)))..))), the folding enthalpy in series [1] is -27.9 kcal/mol. The Tm in series [2] came out at 44.7 °C.
As for CGCCACGGAAACGTCGCG (((.(((....))).))), in series [1], the folding enthalpy was -39.2 kcal/mol. The Tm in series [2] is 48.3 °C.
Taken in the same sequence, the figures for GTCAGCGGAAACGCCAAC ((..(((....)))..)) were -7.36 kcal/mol and 21.8 °C.
As to GCCAGCGCGAAAGCGGGC (((..(((....)))))), the folding enthalpy in series [1] was -16.1 kcal/mol. Also, the Tm in series [2] is 61.2 °C.
Regarding GGTGCTGGAAACAGTACC (((.(((....))).))), in series [1], the folding enthalpy was -43.3 kcal/mol. Moreover, the Tm in series [2] came to 53.5 °C.
On to CGTACGGAAACGTCAACG ((((((....)))..))), for which, in series [1], the folding enthalpy was -13.5 kcal/mol. The Tm in series [2] came to 32.2 °C.
GAGCAGCGAAAGCTTCTC (((.(((....))).))): in series [1], the folding enthalpy is -24.7 kcal/mol. In addition, the Tm in series [2] came out at 43.2 °C.
GATCAAACTCTTGATC ((((((....)))))): the folding enthalpy in series [1] was -33.9 kcal/mol. Moreover, the Tm in series [2] was 40.5 °C.
The corresponding values for GCACCGCCGAAAGGCTGC (((..(((....)))))) are -14.7 kcal/mol and 38.9 °C.
Regarding GCTACGCGAAAGCGGGGC ((..(((....)))..)), the folding enthalpy in series [1] was -20.7 kcal/mol. Besides, the Tm in series [2] is 63.7 °C.
Consider GACATCCGAAAGGAAGTC (((.(((....))).))), for which the folding enthalpy in series [1] was -36.6 kcal/mol. Besides, the Tm in series [2] is 48.8 °C.
Taken in the same sequence, the figures for CGCTGACGGAAACGTGCG (((..(((....)))))) were -26.1 kcal/mol and 47.5 °C.
With GCCCCGCGAAAGCGATGC ((..(((....)))..)), the folding enthalpy in series [1] is -11.7 kcal/mol. Besides, the Tm in series [2] was found to be 34.2 °C.
Take GACTACCGAAAGGTCGTC (((.(((....))).))): the folding enthalpy in series [1] was -39.4 kcal/mol. Besides, the Tm in series [2] turned out to be 48.6 °C.
On to GATGACGGAAACATCATC (((((.(....).))))), for which, in series [1], the folding enthalpy is -31.2 kcal/mol. Also, the Tm in series [2] was determined as 34.8 °C.
For the sequence GTACTCGAAAGAGTAC ((((((....)))))), the folding enthalpy in series [1] was -36.2 kcal/mol. Besides, the Tm in series [2] was found to be 61 °C.
For the sequence GGCCTTGGAAACGAGGTC (.(((.(....).))).), the folding enthalpy in series [1] was -31.3 kcal/mol. Moreover, in series [2], the Tm stood at 43.2 °C.
Consider GGGATTGGAAACGATCTC (.(((.(....).))).), for which the folding enthalpy in series [1] was -15.3 kcal/mol. Further, the Tm in series [2] was found to be 31.4 °C.
Regarding GACAACGGAAACGTCGTC (((.(((....))).))), the folding enthalpy in series [1] is -29.5 kcal/mol. The Tm in series [2] came to 43.4 °C.
As for GATCCGTAGACGGATC ((((((....)))))), the folding enthalpy in series [1] is -42.9 kcal/mol. The Tm in series [2] worked out at 58.2 °C.
Taken in the same sequence, the figures for CGGAACCGGAAACGGCCG (((..(((....)))))) were -23.2 kcal/mol and 40.1 °C.
Turning to GCCCTCGGAAACGGGGGC ((((.((....)).)))), in series [1], the folding enthalpy was -32.7 kcal/mol. Further, the Tm in series [2] was found to be 66.9 °C.
Regarding GCTGCCGGAAACAGCAGC (((((.(....).))))), the folding enthalpy in series [1] is -34.1 kcal/mol. In series [2], the Tm came out at 53.8 °C.
Consider GTACCTCGAAAGAGCTAC (((.(((....))).))), for which, in series [1], the folding enthalpy is -11.1 kcal/mol. For the same sequence, the Tm in series [2] is 30.2 °C.
Taken in the same sequence, the figures for GGCTTCGAAAGAACGGCC ((((((....)))..))) were -27.9 kcal/mol and 43 °C.
In the case of GCAGACGGAAACGTCCAC (..((((....))))..), the folding enthalpy in series [1] is -9.46 kcal/mol. The Tm in series [2] was 32.1 °C.
For GATCGGGCGGCCGATC ((((((....)))))), the folding enthalpy in series [1] was -57.9 kcal/mol. Also, the Tm in series [2] was 61.8 °C.
Taken in the same sequence, the figures for GGAGGCGGAAACACCTCC (((((.(....).))))) were -39.4 kcal/mol and 50.1 °C.
GACTTCACGAAAGTGGTC (((..(((....)))))): the folding enthalpy in series [1] is -12.1 kcal/mol. Also, in series [2], the Tm amounted to 31.4 °C.
The corresponding values for GATCGCACCAGCGATC ((((((....)))))) are -31.2 kcal/mol and 69.3 °C.
The corresponding values for GGTTGTGAAAACAACC ((((((....)))))) are -40.1 kcal/mol and 61.5 °C.
On to GCGTTGCGAAAGCCAGGC ((.(.((....)).).)), for which the folding enthalpy in series [1] was -16.9 kcal/mol. The Tm in series [2] turned out to be 40.3 °C.
Consider GTCTATCGAAAGATGGAC (((.(((....))).))), for which the folding enthalpy in series [1] is -30.9 kcal/mol. Besides, the Tm in series [2] was determined as 51.7 °C.
Taken in the same sequence, the figures for GTGCCTGGAAACGGGTAC ((.((.(....).)).)) were -18.6 kcal/mol and 44 °C.
GATATGCGAAAGCAAATC (((.(((....))).))): the folding enthalpy in series [1] is -24.3 kcal/mol. Further, the Tm in series [2] came to 40.1 °C.
Consider CGTACGGAAACGTAACG ((((((....))).))), for which the folding enthalpy in series [1] was -28.7 kcal/mol. Also, the Tm in series [2] came out at 45.3 °C.
Taken in the same sequence, the figures for GCGGAGCGAAAGCCCAGC ((.(.((....)).).)) were -12.1 kcal/mol and 42.5 °C.
Turning to GATCGACCTTTCGATC ((((((....)))))), the folding enthalpy in series [1] is -42.9 kcal/mol. Besides, in series [2], the Tm was 50.6 °C.
The corresponding values for GCGTCCGCACGC ((((....)))) are -17.2 kcal/mol and 52.8 °C.
Turning to GAATCCGGAAACAGATTC (((((.(....).))))), the folding enthalpy in series [1] was -19.5 kcal/mol. The Tm in series [2] was 31.3 °C.
Taken in the same sequence, the figures for GCGTGGGGACGC ((((....)))) were -21.1 kcal/mol and 52.6 °C.
As to GCTGGCGGAAACGTCAGC ((((.((....)).)))), the folding enthalpy in series [1] was -43.2 kcal/mol. For the same sequence, the Tm in series [2] is 61.2 °C.
For the sequence GGGCCCACGAAAGTGCCC (((..(((....)))))), in series [1], the folding enthalpy was -18.8 kcal/mol. Further, the Tm in series [2] was 50.4 °C.
GATCGTAAGGACGATC ((((((....)))))): the folding enthalpy in series [1] was -31.8 kcal/mol. Besides, the Tm in series [2] came out at 53.4 °C.
Taken in the same sequence, the figures for GTGATTGGAAACAATTGC (..((((....))))..) were -20.4 kcal/mol and 31.3 °C.
Taken in the same sequence, the figures for GATCGACTCTCGATC ((((((...)))))) were -40.6 kcal/mol and 50.9 °C.
As to GTCGTTCGAAAGAAAGAC (((.(((....))).))), the folding enthalpy in series [1] was -31.2 kcal/mol. The Tm in series [2] came out at 47.8 °C.
GTCTTTCGAAAGAATGAC (((.(((....))).))): in series [1], the folding enthalpy was -36.6 kcal/mol. For the same sequence, the Tm in series [2] turned out to be 45.2 °C.
The corresponding values for GATCAACCATTTGATC ((((((....)))))) are -32.8 kcal/mol and 42.3 °C.
For GCGGGACGCCGC ((((....)))), the folding enthalpy in series [1] is -13.9 kcal/mol. Further, the Tm in series [2] came to 66.2 °C.
With GGCTGGGCGAAAGCCGCC (((..(((....)))))), in series [1], the folding enthalpy was -19.6 kcal/mol. Further, the Tm in series [2] was determined as 58.4 °C.
For the sequence GGGCGAGGAAACCCGCCC (((((.(....).))))), the folding enthalpy in series [1] was -34.7 kcal/mol. Also, in series [2], the Tm stood at 64.5 °C.
In the case of GATCGCTATGGCGATC ((((((....)))))), in series [1], the folding enthalpy was -30.2 kcal/mol. Further, in series [2], the Tm was 69.1 °C.
GCCGAAGGAAACTCCGGC ((((.((....)).)))): in series [1], the folding enthalpy was -28 kcal/mol. Besides, in series [2], the Tm was 48.3 °C.
Regarding GATCCACTCCTGGATC ((((((....)))))), the folding enthalpy in series [1] is -38.4 kcal/mol. For the same sequence, the Tm in series [2] came to 50.3 °C.
Take GTTCAACCGAAAGGTAAC (((..(((....)))))): in series [1], the folding enthalpy is -11.7 kcal/mol. Also, in series [2], the Tm was 26.7 °C.
As to GATCGGTCAACCGATC ((((((....)))))), the folding enthalpy in series [1] was -39.2 kcal/mol. In addition, in series [2], the Tm amounted to 57.5 °C.
Consider GGTAAGGGAAACCTCACC (((.(((....))).))), for which the folding enthalpy in series [1] is -21.9 kcal/mol. Moreover, in series [2], the Tm turned out to be 34.7 °C.

For the origin of these results see the array DNA melting data of Ke et al. (doi:10.1101/2024.01.08.574731).
